Active and inactive are the calls of the source. No cut-off for these calls is given here.
Key:
SH-SY5Y [1] = experiment: Neuroprotective activity against H2O2-induced cell death in human SH-SY5Y cells assessed as increase in cell viability up to 100 uM; assay type: functional, cell-based
Outline: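 SH-SY5Y cells were injured with H2O2, with test compounds up to 100 μM. Viability was read by MTT assay and compared with the H2O2 model group. Trolox served as positive control. Data were reported as means ± SEM.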

SH-SY5Y [2] = experiment: Neuroprotective activity against H2O2-induced cell death in human SH-SY5Y cells assessed as increase in cell viability at 100 uM relative to control; assay type: functional
Outline: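 SH-SY5Y cells exposed to H2O2, with or without test compound; viability read by MTT assay and compared with the H2O2-only model group. Trolox served as positive control. Cell viability given as means ± SEM.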

SH-SY5Y [3] = experiment: Neuroprotective activity against H2O2-induced morphological changes in human SH-SY5Y cells assessed as reduction in cell shrinkage after 4 hrs by phase contrast microscopic analysis; assay type: functional, cell-based
Outline: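 Cells were exposed to H2O2 (200 μM) for 4 h, in the presence or absence of compound at 25, 50 or 100 μM. Cell shrinkage and other morphology were viewed by phase contrast microscopy and compared with untreated control and H2O2-only cells.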

SH-SY5Y [4] = experiment: Neuroprotective activity against H2O2-induced apoptosis in human SH-SY5Y cells assessed as reduction in nuclear fragmentation at 25 to 100 uM after 4 hrs by Hoechst 33258 staining based fluorescence microscopic analysis; assay type: functional, cell-based
Outline: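 SH-SY5Y cells were incubated with H2O2 (200 μM) for 4 h, with or without compound at 25, 50 or 100 μM. Nuclei were stained with the DNA dye Hoechst 33258. Chromatin condensation and fragmented nuclei were scored by fluorescence microscopy against untreated control and H2O2-only cells.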

SH-SY5Y [5] = experiment: Neuroprotective activity against H2O2-induced apoptosis in human SH-SY5Y cells assessed as viable cells at 25 uM pretreated for 1 hr followed by H2O2-stimulation after 4 hrs by Annexin-V-FITC/propidium iodide staining based flow cytometry (reference value: 76%); assay type: functional; conditions: read-out: Activity
SH-SY5Y [6] = experiment: Neuroprotective activity against H2O2-induced apoptosis in human SH-SY5Y cells assessed as early apoptotic cells at 25 uM pretreated for 1 hr followed by H2O2-stimulation after 4 hrs by Annexin-V-FITC/propidium iodide staining based flow cytometry (reference value: 6.4%); assay type: functional
SH-SY5Y [7] = experiment: Neuroprotective activity against H2O2-induced apoptosis in human SH-SY5Y cells assessed as late apoptotic cells at 25 uM pretreated for 1 hr followed by H2O2-stimulation after 4 hrs by Annexin-V-FITC/propidium iodide staining based flow cytometry (reference value: 15%); assay type: functional
SH-SY5Y [8] = experiment: Neuroprotective activity against H2O2-induced apoptosis in human SH-SY5Y cells assessed as necrotic cells at 25 uM pretreated for 1 hr followed by H2O2-stimulation after 4 hrs by Annexin-V-FITC/propidium iodide staining based flow cytometry (reference value: 2.63%); assay type: functional
SH-SY5Y [9] = experiment: Neuroprotective activity against H2O2-induced apoptosis in human SH-SY5Y cells assessed as viable cells at 50 uM pretreated for 1 hr followed by H2O2-stimulation after 4 hrs by Annexin-V-FITC/propidium iodide staining based flow cytometry (reference value: 76%); assay type: functional; conditions: read-out: Activity
SH-SY5Y [10] = experiment: Neuroprotective activity against H2O2-induced apoptosis in human SH-SY5Y cells assessed as early apoptotic cells at 50 uM pretreated for 1 hr followed by H2O2-stimulation after 4 hrs by Annexin-V-FITC/propidium iodide staining based flow cytometry (reference value: 6.4%); assay type: functional
SH-SY5Y [11] = experiment: Neuroprotective activity against H2O2-induced apoptosis in human SH-SY5Y cells assessed as late apoptotic cells at 50 uM pretreated for 1 hr followed by H2O2-stimulation after 4 hrs by Annexin-V-FITC/propidium iodide staining based flow cytometry (reference value: 15%); assay type: functional
SH-SY5Y [12] = experiment: Neuroprotective activity against H2O2-induced apoptosis in human SH-SY5Y cells assessed as necrotic cells at 50 uM pretreated for 1 hr followed by H2O2-stimulation after 4 hrs by Annexin-V-FITC/propidium iodide staining based flow cytometry (reference value: 2.63%); assay type: functional
SH-SY5Y [13] = experiment: Neuroprotective activity against H2O2-induced apoptosis in human SH-SY5Y cells assessed as viable cells at 100 uM pretreated for 1 hr followed by H2O2-stimulation after 4 hrs by Annexin-V-FITC/propidium iodide staining based flow cytometry (reference value: 76%); assay type: functional; conditions: read-out: Activity
SH-SY5Y [14] = experiment: Neuroprotective activity against H2O2-induced apoptosis in human SH-SY5Y cells assessed as early apoptotic cells at 100 uM pretreated for 1 hr followed by H2O2-stimulation after 4 hrs by Annexin-V-FITC/propidium iodide staining based flow cytometry (reference value: 6.4%); assay type: functional
SH-SY5Y [15] = experiment: Neuroprotective activity against H2O2-induced apoptosis in human SH-SY5Y cells assessed as late apoptotic cells at 100 uM pretreated for 1 hr followed by H2O2-stimulation after 4 hrs by Annexin-V-FITC/propidium iodide staining based flow cytometry (reference value: 15%); assay type: functional
SH-SY5Y [16] = experiment: Neuroprotective activity against H2O2-induced apoptosis in human SH-SY5Y cells assessed as necrotic cells at 100 uM pretreated for 1 hr followed by H2O2-stimulation after 4 hrs by Annexin-V-FITC/propidium iodide staining based flow cytometry (reference value: 2.63%); assay type: functional

Compound	Activity (SH-SY5Y [1])	Activity (SH-SY5Y [2])	other results
COC(=O)[C@]1(C)C[C@@H](O)C[C@@]2(C)[C@@H]3CC[C@@H]4C[C@@]3(CC[C@@H]21)C[C@@H]4C(=O)O	inactive		
C[C@@]12CCC[C@@](C)(C(=O)O)[C@H]1CC[C@]13C=C(C(=O)O)[C@H](CC[C@H]12)C3	inactive		
C[C@@]12C[C@H](O)C[C@@](C)(C=O)[C@H]1CC[C@]13C=C(C(=O)O)[C@H](CC[C@H]12)C3	inactive		
COC(=O)[C@]1(C)C[C@@H](O)C[C@@]2(C)[C@@H]3CC[C@@H]4C[C@]3(C=C4C(=O)O)CC[C@@H]21	inactive		
C[C@@]1(CO)C[C@@H](O)C[C@]2(C)[C@@H]1CC[C@]13C=C(C(=O)O)[C@H](CC[C@H]12)C3	inactive		
CC1(C)[C@H](O)[C@@H](O)C[C@]2(C)[C@@H]1CC[C@]13C=C(C(=O)O)[C@H](CC[C@H]12)C3		>10%	
C[C@@]12CCC[C@@](C)(C(=O)O)[C@H]1CC[C@@]13C[C@@H](CC[C@H]12)[C@](O)(CO)C3	inactive		
C[C@@]1(O)[C@H](O)CC[C@@]2(C)[C@@H]3CC[C@@H]4C[C@@]3(CC[C@H]12)C[C@@H]4C(=O)O		>10%	
COC(=O)[C@]1(C)CC[C@H](O)[C@@]2(C)[C@@H]3CC[C@@H]4C[C@]3(C=C4C(=O)O)CC[C@@H]21	inactive		
C[C@@]12C[C@H](O)C[C@@](C)(C(=O)O)[C@H]1CC[C@@]13C[C@@H](CC[C@H]12)[C@@H](C(=O)O)C3	inactive		
C[C@@]1(CO)CC(=O)C[C@]2(C)[C@@H]1CC[C@@]13C[C@@H](CC[C@H]12)[C@@H](C(=O)O)C3		>10%	
C[C@@]1(CO)C[C@@H](O)C[C@]2(C)[C@@H]1CC[C@@]13C[C@@H](CC[C@H]12)[C@@H](C(=O)O)C3	inactive		
C[C@@]12CCC[C@@](C)(O)[C@H]1CC[C@]13C=C(C(=O)O)[C@H](CC[C@H]12)C3		>10%	Activity (SH-SY5Y [3]): Dose-dependent effect; Activity (SH-SY5Y [4]): Active; viability at 25 µM (SH-SY5Y [5]): 86.2%; Activity (SH-SY5Y [6]): 3.23%; Activity (SH-SY5Y [7]): 9.28%; Activity (SH-SY5Y [8]): 1.29%; viability at 50 µM (SH-SY5Y [9]): 90%; Activity (SH-SY5Y [10]): 3.93%; Activity (SH-SY5Y [11]): 5.34%; Activity (SH-SY5Y [12]): 0.727%; viability at 100 µM (SH-SY5Y [13]): 90%; Activity (SH-SY5Y [14]): 2.58%; Activity (SH-SY5Y [15]): 5.94%; Activity (SH-SY5Y [16]): 1.44%
C[C@@]1(O)[C@H](O)CC[C@@]2(C)[C@@H]3CC[C@@H]4C[C@]3(C=C4C(=O)O)CC[C@H]12	inactive		
C[C@@]12CCC[C@@](C)(C=O)[C@H]1CC[C@@]13C=C(C(=O)O)[C@@H](C1)[C@@H](O)C[C@H]32		>10%	

Reference: ChEMBL document CHEMBL4145575, “ent-Kaurane Diterpenoids with Neuroprotective Properties from Corn Silk ( Zea mays)” (2018)
